# Reference: ChEMBL document CHEMBL1151255, “Cyclic peptides from a Ruegeria strain of bacteria associated with the sponge Suberites domuncula” (2004)
# Activity calls are given as the source filed them. The rule behind the calls is not given here. Where a SMILES comes first, the peptide text is derived from it.
# Assays:
# [1] = system: Bacillus spizizenii; test: Antimicrobial activity against Bacillus subtilis subsp. spizizenii; format: functional
# Summary of the method: (§1)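 MIC by twofold serial dilution in duplicate, top concentration 50 μg/mL. Test strains were B. subtilis subsp. spizizenii DSM 347, E. coli DSM 498 and S. cerevisiae DSM 70449. Growth was scored after 48 h at each strain's optimal growth temperature. Gentamycin and nystatin served as controls.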
# [2] = system: Escherichia coli; test: Antimicrobial activity against Escherichia coli; format: functional, organism-based; summary of the method: as §1
# [3] = system: Saccharomyces cerevisiae; test: Antimicrobial activity against Saccharomyces cerevisiae; format: functional, organism-based; summary of the method: as §1
MIC [1] [µg/mL],SMILES,Activity [1],Activity [2],Activity [3]
,C[C@@H]1NC(=O)[C@H]2C[C@@H](O)CN2C1=O,inactive,inactive,inactive
50,O=C(O)CC[C@@H]1NC(=O)[C@@H]2CCCN2C(=O)CNC1=O (cyclo(Glu-Gly-Pro)),,inactive,inactive
25,O=C(O)CC[C@@H]1NC(=O)[C@@H]2CCCN2C(=O)[C@H](CO)NC(=O)CNC1=O (cyclo(EGSP)),,inactive,inactive
,O=C1CCCNC(=O)CN1,inactive,inactive,inactive
,C[C@@H]1NC(=O)[C@@H]2C[C@@H](O)CN2C1=O,inactive,inactive,inactive
,O=C1[C@@H]2C[C@@H](O)CN2C(=O)[C@@H]2CCCN12,inactive,inactive,inactive
,O=C1NCC(=O)N2CCC[C@@H]12,inactive,inactive,inactive
,O=C(O)CC[C@@H]1NC(=O)[C@@H]2CCCN2C(=O)[C@H](CCC(=O)O)NC(=O)[C@@H]2CCCN2C1=O (cyclo(EPEP)),inactive,inactive,inactive
